{
  "source": "paper PMC3553949",
  "about": "(Nucleic Acids Research, 2012)",
  "molecules": {"B1": {"name": "EZH2 410-421 peptide, phosphorylated at Thr416 (pTP5) (peptide)", "peptide": "ANSRCQ[pT]PIKMK"}, "B2": {"name": "EGFP-NIPP1: ectopically expressed EGFP-NIPP1 wild-type (protein)", "chain": "MAAAANSGSSLPLFDCPTWAGKPPPGLHLDVVKGDKLIEKLIIDEKKYYLFGRNPDLCDFTIDHQSCSRVHAALVYHKHLKRVFLIDLNSTHGTFLGHIRLEPHKPQQIPIDSTVSFGASTRAYTLREKPQTLPSAVKGDEKMGGEDDELKGLLGLPEEETELDNLTEFNTAHNKRISTLTIEEGNLDIQRPKRKRKNSRVTFSEDDEIINPEDVDPSVGRFRNMVQTAVVPVKKKRVEGPGSLGLEESGSRRMQNFAFSGGLYGGLPPTHSEAGSQPHGIHGTALIGGLPMPYPNLAPDVDLTPVVPSAVNMNPAPNPAVYNPEAVNEPKKKKYAKEAWPGKKPTPSLLI", "modifications": "left off: EGFP, end not stated, kept"}, "B3": {"name": "FHA mutant: EGFP-NIPP1 with mutated FHA domain (protein)", "chain": "B2 chain with S68A, R69A, V70A, H71A", "modifications": "left off: EGFP, end not stated, kept"}, "B4": {"name": "NIPP1: recombinant His-NIPP1, or immunoprecipitated EGFP-NIPP1/PP1 complex (protein, UniProt Q12972 1-351, looked up)", "Nuclear inhibitor of protein …": "B2 chain", "modifications": "His tag"}},
  "key": {"[1]": {"system": "PP1", "test": "PP1 associated with immunoprecipitated EGFP-EZH2", "type": "binding", "details": "HEK293T cell lysates, immunoblot", "method_in_brief": "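EGFP-EZH2 (wild-type or TP5 mutant; EGFP-βgal control) was transiently expressed in HEK293T cells and immunoprecipitated from lysates. Lysis buffers contained 20 mM NaF, 5 µM leupeptin, 0.5 mM PMSF and 0.5 mM benzamidine. Co-precipitated PP1 was detected by immunoblotting with ECL.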"}, "[2]": {"system": "EED, SUZ12 and RbAp48", "test": "PRC2 components in immunoprecipitated EGFP-EZH2 complexes", "type": "binding", "details": "immunoblot, Supplementary Figure S5"}, "[3]": {"system": "EGFP-EZH2", "type": "cell-based, mouse", "details": "100 µM roscovitine, 2 h preincubation, HEK293T cells", "method_in_brief": "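HEK293T cells were transfected (Jetprime) with EGFP-tagged mouse EZH2, then preincubated with the CDK inhibitor roscovitine before lysis. EGFP-EZH2 was probed by immunoblot with a rabbit antibody raised against the Thr416-phosphorylated peptide (residues 410–421) coupled to KLH. The antibody was affinity-purified on non-phospho and phospho-peptide–BSA columns. Detection was by ECL imaging.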"}, "[4]": {"target": "NIPP1 FHA domain (Homo sapiens, UniProt Q12972)", "test": "NMR titration", "type": "binding", "method_in_brief": "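¹⁵N-labelled NIPP1 FHA domain was expressed in E. coli grown in M9 with ¹⁵NH₄Cl, His₆-MBP tag removed by TEV, and purified by size exclusion. The domain (0.1 mM) in 20 mM BisTris pH 6.3, 50 mM NaCl, 5 mM DTT was titrated with increasing mouse EZH2 dodecapeptide concentrations at 298 K (500 MHz, 2D ¹H,¹⁵N HSQC). Kd came from nonlinear fitting of CSP versus peptide concentration.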"}, "[5]": {"system": "EZH2-FHA interaction (EGFP-EZH2 / GST-FHA of NIPP1)", "test": "Competition GST pull-down of EGFP-EZH2 with EZH2 dodecapeptides", "type": "binding", "details": "1 mM of the indicated EZH2 dodecapeptides"}, "[6]": {"system": "NIPP1-FHA domain", "test": "GST pull-down of EGFP-EZH2 TP mutants with GST-FHA", "type": "binding", "details": "Thr to Ala mutants, n = 4", "method_in_brief": "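Mouse EZH2 Thr→Ala mutants were made by site-directed mutagenesis in an EGFP-IRES-puro vector and transfected with Jetprime. Lysis buffers contained NaF, leupeptin, PMSF and benzamidine.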"}, "[7]": {"system": "endogenous NIPP1", "test": "Co-immunoprecipitation of EZH2 fusions with endogenous NIPP1", "type": "binding", "details": "HEK293T cell lysates"}, "[8]": {"system": "EGFP-EZH2", "test": "In vitro phosphorylation of EGFP-EZH2 by cyclinA/CDK2", "type": "biochemical, mouse", "details": "autoradiography, γ32P-ATP, cyclinA/CDK2, 60 min, 30°C", "method_in_brief": "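Purified EGFP-tagged mouse EZH2 was incubated 60 min at 30°C with recombinant cyclinA/CDK2 (bacterially expressed). Buffer: 20 mM Tris/HCl pH 7.5, 2 mM DTT, 0.1 mg/ml BSA, 2 mM MgAc, 100 µM ATP, with or without γ³²P-ATP.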"}, "[9]": {"system": "EGFP-EZH2", "test": "Phosphorylation status of EGFP-EZH2 TP mutants in cells", "type": "cell-based, mouse", "details": "EGFP-EZH2 mutant from cells, immunoblot", "method_in_brief": "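EGFP-tagged mouse EZH2 variants (EGFP alone as control) were expressed in cells and isolated by EGFP trap. Elution used 0.2 M glycine pH 2.5 for 90 s, immediately neutralised with 1 M Tris pH 10.8. Eluates were immunoblotted with a pan-phospho-Thr-Pro antibody and an affinity-purified phospho-Thr416 (pTP5) antibody. Blots were visualised by ECL and quantified by densitometry.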"}, "[10]": {"target": "NIPP1 FHA domain (15N-labelled, for NMR)", "test": "NMR titration"}, "[11]": {"system": "EZH2, EED and SUZ12", "test": "EGFP trap of EGFP-NIPP1 and co-precipitation of core PRC2 components", "type": "binding", "details": "EGFP-NIPP1 WT or FHAm, HEK293T cell lysates", "method_in_brief": "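EGFP-NIPP1 is expressed in HEK293T cells by plasmid transfection (Jetprime) and captured by EGFP trap from lysates. Lysis buffer contains 20 mM NaF, 5 µM leupeptin, 0.5 mM PMSF and 0.5 mM benzamidine. Co-precipitated proteins are detected by immunoblotting, using anti-EZH2 (AC-22), an in-house rabbit anti-EED raised against His-EED, and anti-SUZ12 (3C1.2).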"}, "[12]": {"system": "EGFP-EZH2", "test": "In vitro dephosphorylation of EGFP-EZH2 by PP1", "type": "biochemical, mouse", "method_in_brief": "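Mouse EGFP-EZH2 is expressed in HEK293T cells and isolated by immunoprecipitation or EGFP trap. It is incubated 30 min at 30°C in 50 mM Tris/HCl pH 7.5, 1 mM DTT, 0.1 mg/ml BSA with one of: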"}},
  "note": "Substitutions are numbered along the chain they refer to. “Also recorded” adds a separate entry of the source. Non-standard residues stand in square brackets, D forms with d. No end group written: not given here. pT = C[C@@H](OP(=O)(O)O)[C@H](N)C(=O)O",
  "data": [
    {"molecule": "EZH2-WT: EGFP- or Dam-tagged wild-type mouse EZH2", "values": [
      {"measurement": "associated PP1", "setting": "[1]", "result": "contained the same amount of PP1"},
      {"measurement": "abundance of EED, SUZ12 and RbAp48 in complex", "setting": "[2]", "result": "equally abundant"}
    ]},
    {"molecule": "CC[C@H](CO)Nc1nc(NCc2ccccc2)c2ncn(C(C)C)c2n1", "note": "[roscovitine]", "values": [
      {"measurement": "binding of EGFP-EZH2 to GST-FHA", "setting": "[3]", "result": "abolished"},
      {"measurement": "detection of EGFP-EZH2 by pTP5 antibody", "setting": "[3]", "result": "not detected"}
    ]},
    {"molecule": "ANSRCQ(p)TPIKMK [pTP5]", "values": [
      {"measurement": "saturation of binding", "setting": "[4]; 10-fold molar excess of the peptide", "result": "Saturation was not achieved even after a 10-fold molar excess of the peptide"},
      {"measurement": "binding of purified FHA domain to EZH2-derived dodecapeptide", "setting": "[4]; summary in Discussion", "result": "interacts rather poorly"},
      {"measurement": "EZH2-FHA interaction in presence of peptide", "setting": "[5]", "result": "decreased EZH2-FHA interaction"}
    ]},
    {"molecule": "EZH2-mTP5: EZH2 with Thr416 (TP5) mutated to Ala", "values": [
      {"measurement": "binding of EZH2 TP mutant to GST-FHA", "setting": "[6]", "result": "complete loss of binding"},
      {"measurement": "co-immunoprecipitation with endogenous NIPP1", "setting": "[7]", "result": "no longer co-immunoprecipitated with endogenous NIPP1"},
      {"measurement": "in vitro phosphorylation of EZH2 by CDK2", "setting": "[8]", "result": "moderately reduced"},
      {"measurement": "pTP5 signal", "setting": "[9]", "result": "not detected"},
      {"measurement": "associated PP1", "setting": "[1]", "result": "contained the same amount of PP1"},
      {"measurement": "abundance of EED, SUZ12 and RbAp48 in complex", "setting": "[2]", "result": "equally abundant"}
    ]},
    {"molecule": "B1", "values": [
      {"measurement": "Kd", "setting": "[10]", "result": 1.9, "unit": "mM"}
    ]},
    {"molecule": "B2", "values": [
      {"measurement": "co-precipitation of PRC2 components", "setting": "[11]", "result": "Both EZH2 and EED co-precipitated; also recorded: SUZ12, which interacts directly with EZH2 but not with EED ([19]), only co-precipitated with the WT NIPP1 fusion"}
    ]},
    {"molecule": "B3", "values": [
      {"measurement": "co-precipitation of PRC2 components", "setting": "[11]", "result": "only EED co-sedimented"}
    ]},
    {"molecule": "B4", "values": [
      {"measurement": "effect on PP1-mediated dephosphorylation of EGFP-EZH2", "setting": "[12]; 500 nM PP1, recombinant His-NIPP1 4.5 µM to 55 nM", "result": "abolished"},
      {"measurement": "dephosphorylation of EGFP-EZH2 by immunoprecipitated NIPP1/PP1", "setting": "[12]; after pretreatment with trypsin", "result": "the immunoprecipitate dephosphorylated EGFP-EZH2"},
      {"measurement": "dephosphorylation of EGFP-EZH2 by immunoprecipitated NIPP1/PP1", "setting": "[12]; without trypsin pretreatment, co-precipitated PP1 present", "result": "not dephosphorylated"}
    ]}
  ]
}
